Active and inactive are the calls of the source. The rule behind the calls is not given here.

The target of data set [1] is T1, Amyloid-beta precursor protein (Homo sapiens, UniProt P05067). Description: Inhibition of HFIP-pretreated amyloid beta (1 to 42 ) (unknown origin) self aggregation at 50 uM after 24 hrs by LC-MS/MS analysis relative to control. In outline: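 Aβ42 at 50 μM incubated under the ThT assay conditions with or without compound at 50 μM (1:1). Residual monomeric Aβ42 was quantified by MS, and % inhibition was taken against compound-free samples.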
T1 sequence (P05067 whole entry): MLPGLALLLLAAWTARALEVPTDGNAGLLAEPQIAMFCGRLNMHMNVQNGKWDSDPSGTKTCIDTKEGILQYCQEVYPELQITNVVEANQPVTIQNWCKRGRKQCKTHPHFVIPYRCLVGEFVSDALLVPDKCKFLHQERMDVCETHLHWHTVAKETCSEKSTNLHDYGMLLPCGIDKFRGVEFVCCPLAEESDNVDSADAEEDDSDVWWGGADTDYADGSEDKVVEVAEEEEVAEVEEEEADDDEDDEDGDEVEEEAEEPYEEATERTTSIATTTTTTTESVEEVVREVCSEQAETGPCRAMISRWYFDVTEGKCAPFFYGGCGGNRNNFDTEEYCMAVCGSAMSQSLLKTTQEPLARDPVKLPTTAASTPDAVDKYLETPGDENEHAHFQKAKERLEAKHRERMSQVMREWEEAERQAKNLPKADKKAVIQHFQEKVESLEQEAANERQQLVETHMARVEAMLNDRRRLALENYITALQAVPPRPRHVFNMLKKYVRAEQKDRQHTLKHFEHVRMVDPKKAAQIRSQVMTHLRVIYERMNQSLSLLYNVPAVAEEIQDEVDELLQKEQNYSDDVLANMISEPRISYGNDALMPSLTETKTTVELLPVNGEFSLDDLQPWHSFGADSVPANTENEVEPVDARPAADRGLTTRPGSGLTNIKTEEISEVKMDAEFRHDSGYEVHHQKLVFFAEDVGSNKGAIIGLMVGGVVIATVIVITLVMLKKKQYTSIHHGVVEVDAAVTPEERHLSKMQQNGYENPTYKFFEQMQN

Data set [2] in a line: Reversible electrochemical behavior of compound assessed as cathodic peak for reconversion of ortho-benzoquinone in 0.2 M phosphate buffer using Ag/AgCl reference electrode by cyclic voltammetry. It is filed as physicochemical.
Data set [3] has as its target T1, Amyloid-beta precursor protein. The data set can be described thus: Inhibition of HFIP-pretreated amyloid beta (1 to 42 ) (unknown origin) self aggregation at 50 uM after 24 hrs by thioflavin-T fluorescence method relative to control. The procedure, abridged:
(§1)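 Self-aggregation of 50 μM Aβ42 was measured by ThT fluorescence. Single-point % inhibition used compound at 50 μM (1:1 with Aβ42). IC50 was determined where inhibition exceeded 50%. Values are the mean of two independent experiments, each run in duplicate, ± SEM.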

Data set [4] can be described thus: Electrochemical behavior of compound assessed as half wave redox potential in 0.2 M phosphate buffer using Ag/AgCl reference electrode by cyclic voltammetry. The data set is classed as physicochemical.
For data set [5], the system named is SH-SY5Y. The data set can be described thus: Cytotoxicity against human SH-SY5Y cells assessed as reduction in cell viability at 5 to 10 uM measured after 24 hrs by MTT assay. The data set is classed as toxicity, cell-based. The note with it: dose 5-10 µM. The procedure, abridged:
(§2)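 Human neuroblastoma SH-SY5Y cells were treated with compound at 5 and 10 μM for 24 h. Viability was read by MTT assay.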
(Tetrazolium assays rely on reduction of a dye to a coloured formazan, in cell work by metabolically active cells.)

A short description of data set [6]: Electrochemical behavior of compound assessed as anodic peak for oxidation of catechol group in 0.2 M phosphate buffer using Ag/AgCl reference electrode by cyclic voltammetry. It is filed as physicochemical.
Data set [7] has as its target T1, Amyloid-beta precursor protein. The data set can be described thus: Binding affinity to HFIP-pretreated amyloid beta (1 to 42) (unknown origin) assessed as lys16-adduct formation by measuring increase in molecular mass at 50 uM measured up to 6 hrs by LC-MS/MS analysis. In outline: (§3)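 Aβ42 at 50 μM co-incubated with test compound at 50 μM (1:1) under the ThT assay conditions. Deconvoluted mass spectra were taken at 0, 6 and 24 h. Adducts were scored as new higher-mass species, i.e. mass increments over Aβ42.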

Data set [8] has the same target. The data set can be described thus: Inhibition of HFIP-pretreated amyloid beta (1 to 42 ) (unknown origin) self aggregation assessed as increase in protein oxidation at 50 uM after 24 hrs by LC-MS/MS analysis. In outline:
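Aβ42 incubated with or without compound at an equimolar level under the ThT assay conditions. Oxidized Aβ42 was followed by MS as the ratio of the oxidized-Aβ42 signal to the reserpine internal-standard signal, plotted against incubation time.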

Data set [9] has the same target. The data set can be described thus: Binding affinity to HFIP-pretreated amyloid beta (1 to 42) (unknown origin) assessed as lys16-adduct formation by measuring increase in molecular mass at 50 uM measured at 24 hrs by LC-MS/MS analysis. The procedure, abridged:
as §3

Data set [10] relates to SH-SY5Y. The data set can be described thus: Cytotoxicity against human SH-SY5Y cells assessed as reduction in cell viability at 10 uM measured after 24 hrs by MTT assay relative to control. It is filed as toxicity, cell-based. In outline:
as §2

Data set [11] has as its target T1, Amyloid-beta precursor protein. Description: Inhibition of HFIP-pretreated amyloid beta (1 to 42) (unknown origin) self aggregation after 24 hrs by thioflavin-T fluorescence method. In outline: as §1

As a reminder, the inhibition is the share of the control response that was lost under treatment. As to `CCCSC(=O)/C=C/c1cc(O)cc(O)c1`, the inhibition in data set [1] and in [3] was below 10% throughout. Further, the Activity entry in data set [2] is “Active”; in data set [4], 0.66 V; with SH-SY5Y [5], “Non-Toxic”. Also, the Ep in data set [6] came to 0.76 V.
Regarding `CCCSC(=O)/C=C/c1cc(O)ccc1O`, the inhibition in data set [1] is 43.6%; in [3], above 90%. The Activity was 232 Da in [7]; “Active” in data set [2]; 0.1 V in data set [4]; 268 Da in data set [9]; above 50% in the data set on SH-SY5Y [10]. Moreover, the inhibition result in data set [8] was “Active”. Also, the Ep in data set [6] is 0.32 V.
By IC50 is commonly meant the concentration at which inhibition is half-maximal. In the case of `CCCSC(=O)/C=C/c1ccc(O)c(O)c1`, the Activity entry in data set [2] is given as “Active”; in data set [4] it was 0.1 V; in the data set on SH-SY5Y [5], “Non-Toxic”. Further, the inhibition in data set [3] is above 90%. Moreover, the Ep in [6] turned out to be 0.19 V. Also, the IC50 in data set [11] was found to be 3.99 µM.
